The nature of data set [1]: Solubility in culture medium in presence of 5% fetal calf serum. It is filed as physicochemical. As to conditions: culture medium with 5% fetal calf serum.
The test system of data set [2] is HT-29. Nature of the data set: Cytotoxicity against human HT29 cells under hypoxic conditions after 4 hrs. In kind it is functional, cell-based. To be noted: HT-29, 4 h.
In data set [3] the test system is HT-29. Put plainly: Ratio of IC50 for HT29 cells under oxic conditions to hypoxic conditions after 4 hrs. It is filed as functional, Homo sapiens.
Data set [4] has as its system SiHa. Nature of the data set: Cytotoxicity against human SiHa cells under hypoxic conditions after 4 hrs. In kind it is functional, cell-based.
The test system of data set [5] is SiHa. Nature of the data set: Ratio of IC50 for SiHa cells under oxic conditions to hypoxic conditions after 4 hrs. It is filed as functional, Homo sapiens.
In data set [6] the test system is HT-29. Put plainly: Effect on human HT29 cells under hypoxic conditions assessed as drug level causing 10% clonogenic survival. It is filed as functional. Put shortly: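 HT29 suspensions (1 or 2 × 10^6 cells/mL) in serum-free medium were stirred under 5% CO2/95% N2 for 90 min. Drug was added from deoxygenated DMSO stock at a level giving about 10% survival at 1 h, and samples were taken up to 3 h. Clonogenic survival (14 days, methylene blue) was fitted with the HPLC concentration–time data, and the 10% survival exposure was interpolated.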

The test system of a further data set is Mus musculus. Nature of the data set: Toxicity in ip dosed CD1 mouse. To be noted: in vivo. It is filed as organism-based. Summed up:
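MTD in CD-1 homozygous nude mice after single i.p. doses (HCl salts in saline, 5% DMSO/saline or lactate buffer pH 4.0), escalated in 1.33-fold increments. MTD taken as the highest dose causing no death, no body weight loss >15% and no other severe morbidity in any of 6 mice.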

Data set [7] can be described thus: Cmax in CD1 mouse at 316 umol/kg, ip. Set-up: dose 316 umol/kg, route intraperitoneal. To be noted: in vivo. In kind it is ADME, organism-based. Put shortly: (§1)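 Single i.p. dose to CD-1 homozygous nude mice, drug as HCl salt in 0.9% saline, 5% DMSO/saline or lactate buffer (pH 4.0). Plasma total drug measured by HPLC at 75 or 100% of MTD (MTD from 1.33-fold dose steps, 6 mice). Noncompartmental analysis gave AUC, Cmax and t1/2.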

A short description of data set [8]: Half life in CD1 mouse at 316 umol/kg, ip. In kind it is ADME, organism-based. As to conditions: in vivo. Put shortly: as §1
Data set [9] can be described thus: AUC in CD1 mouse at 316 umol/kg, ip. It is filed as ADME, organism-based. To be noted: plasma. Put shortly: as §1
The nature of data set [10]: Cmax in CD1 mouse at 1000 umol/kg, ip. It is filed as ADME, organism-based. Also on record: dose 1000 umol/kg, route intraperitoneal. As to conditions: in vivo. Put shortly: as §1
Data set [11] can be described thus: Half life in CD1 mouse at 1000 umol/kg, ip. In kind it is ADME, organism-based. As to conditions: in vivo. Put shortly:
as §1

Data set [12] can be described thus: AUC in CD1 mouse at 1000 umol/kg, ip. It is filed as ADME, organism-based. To be noted: plasma. Put shortly: as §1
Data set [13] deals with HT-29. Put plainly: Antitumor activity against human HT29 cells implanted in CD1 mouse assessed as clonogenic survival at 1000 umol/kg, ip after 18 hrs relative to control. In kind it is functional. Put shortly:
(§2)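 HT29 xenografts in CD-1 homozygous nude mice; single i.p. dose of drug alone, formulated as the HCl salt in 0.9% saline, 5% DMSO/saline or lactate buffer (pH 4.0). Tumors excised 18 h later, dissociated to single-cell suspensions and plated. Clonogens/g of tumor counted; surviving fraction = treated/control clonogens/g.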

The test system of data set [14] is HT-29. Nature of the data set: Antitumor activity against human HT29 cells implanted in CD1 mouse at 1000 umol/kg, ip administered 5 mins after irradiation by excision assay relative to radiation alone. In kind it is functional. Put shortly:
(§3)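 Hypoxic-cell excision assay in HT29 xenografts in CD-1 homozygous nude mice. Mice received 20 Gy γ radiation to sterilize oxic tumor cells, then a single i.p. drug dose (HCl salt in saline, 5% DMSO/saline or pH 4.0 lactate buffer) 5 min later. Tumors excised at 18 h and plated for clonogens/g. Log cell kill = log(clonogens/g, radiation only) − log(clonogens/g, radiation plus drug).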

The nature of data set [15]: Half life in CD1 mouse at 562 umol/kg, ip. In kind it is ADME, organism-based. To be noted: in vivo. Summed up: as §1
A short description of data set [16]: AUC in CD1 mouse at 562 umol/kg, ip. In kind it is ADME, organism-based. As to conditions: plasma. Put shortly: as §1
Data set [17] deals with HT-29. Nature of the data set: Antitumor activity against human HT29 cells implanted in CD1 mouse assessed as clonogenic survival at 562 umol/kg, ip after 18 hrs relative to control. It is filed as functional. Summed up: as §2
Data set [18] relates to HT-29. Nature of the data set: Antitumor activity against human HT29 cells implanted in CD1 mouse at 562 umol/kg, ip administered 5 mins after irradiation by excision assay relative to radiation alone. In kind it is functional. Summed up:
as §3

Data set [19] deals with HT-29. Put plainly: Diffusion coefficient, D in HT29 multicellular layers. In kind it is ADME, cell-based. As to conditions: human. Summed up:
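HT29 multicellular layers were grown 3 days on collagen-coated Teflon membranes, equilibrated 60 min under 95% O2/5% CO2 at 37 °C, then placed in a diffusion chamber. Donor and receiver were sampled up to 5 h and assayed by HPLC. D came from fitting both profiles to a Fickian model with membrane and MCL in series, corrected by support-only Ds.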

Data set [20] in a line: Cmax in CD1 mouse at 421 umol/kg, ip. In kind it is ADME, organism-based. Set-up: dose 421 umol/kg, route intraperitoneal. To be noted: in vivo. Summed up:
as §1

A short description of data set [21]: Half life in CD1 mouse at 421 umol/kg, ip. As to conditions: in vivo. It is filed as ADME, organism-based. Summed up: as §1
Data set [22] in a line: AUC in CD1 mouse at 421 umol/kg, ip. In kind it is ADME, organism-based. As to conditions: plasma. Put shortly:
as §1

What is called solubility is the concentration that dissolves in the medium under given conditions. The IC50 is the concentration that gives 50% inhibition. As usually defined, the Cmax is the highest concentration seen after dosing. Usually half-life stands for how long it takes for the measured level to halve. Lower therefore signals fast loss. As usually defined, the AUC is concentration integrated over time. `COc1ccc2c(c1)[n+]([O-])c(NCCN1CCCCC1)n[n+]2[O-]`: the solubility in data set [1] was determined as 45 mM. Moreover, the IC50 in the data set on HT-29 [2] is 10.8 µM; with SiHa [4] it was 3 µM. Also, the “Ratio IC50” value in the data set on HT-29 [3] is on record as 24; in the data set with SiHa [5], 65. For the same compound, the Activity in the data set on HT-29 [6] was found to be 38.9 µM·h. Besides, the MTD in the data set on Mus musculus was 421 µmol/kg. For the same compound, the highest level in data set [7] (Cmax) was 26.7 µM. Further, the half-life in data set [8] was 24.6 min. The compound also showed an exposure (AUC) in data set [9] of 20.2 µM·h.
Consider `CC(C)Oc1ccc2c(c1)[n+]([O-])c(NCCN(C)C)n[n+]2[O-]`, for which, in data set [1], the solubility was over 55 mM. Also, the IC50 turned out to be 6.2 µM in the data set on HT-29 [2] and 3.2 µM with SiHa [4]. The Ratio IC50 in the data set with HT-29 [3] is 162; in the data set with SiHa [5], 31. For the same compound, the Activity with HT-29 [6] came out at 22.3 µM·h. Besides, in the data set on Mus musculus, the MTD was 1330 µmol/kg. This compound had a maximum concentration (Cmax) in [10] of 123 µM. The half-life in data set [11] is 26.1 min. Besides, the area under the curve (AUC) in data set [12] turned out to be 102 µM·h. The LCK was -0.17 in the data set with HT-29 [13] and 0.53 with HT-29 [14].
Take `CN(C)CCNc1n[n+]([O-])c2ccc(OCC3CC3)cc2[n+]1[O-]`: the solubility in data set [1] stood at 43 mM. The half-maximal inhibitory concentration (IC50) with HT-29 [2] worked out at 3.8 µM; in the data set with SiHa [4], 2.1 µM. Besides, the Ratio IC50 came out at 35 with HT-29 [3] and 101 in the data set on SiHa [5]. The Activity in the data set on HT-29 [6] amounted to 45.1 µM·h. In the data set on Mus musculus, this compound yielded an MTD of 750 µM/g. In addition, the half-life in data set [11] stood at 33.9 min. Further, the AUC in data set [12] is 51.3 µM·h. Besides, the LCK was -0.14 in the data set on HT-29 [13] and -0.06 in the data set on HT-29 [14].
With `COCCOc1ccc2c(c1)[n+]([O-])c(NCCN(C)C)n[n+]2[O-]`, the solubility in [1] is over 51 mM. Besides, the IC50 with HT-29 [2] came to 5 µM; in the data set on SiHa [4], 1.6 µM. For the same compound, the Ratio IC50 in the data set on HT-29 [3] was found to be 117; with SiHa [5], 401. Moreover, in the data set with HT-29 [6], the Activity was determined as 51.8 µM·h. The compound further showed an MTD in the data set on Mus musculus of 1330 µM/g. In addition, the half-life in [15] is 44.9 min. The compound further gave an AUC in data set [16] of 257 µM·h. Besides, the LCK in the data set on HT-29 [17] was -0.08; in the data set on HT-29 [18] it was 0.3.
As for `CN(C)CCNc1n[n+]([O-])c2ccc(C(C)(C)C)cc2[n+]1[O-]`, the solubility in [1] was 38 mM. In addition, the IC50 with HT-29 [2] was found to be 3.7 µM; in the data set with SiHa [4], 1.1 µM. The “Ratio IC50” value in the data set with HT-29 [3] came to 99; in the data set on SiHa [5] it was 78. The same compound returned a D in the data set with HT-29 [19] of 8.63e-07 cm²/s. In the data set on HT-29 [6], the Activity amounted to 11.4 µM·h. The compound also returned an MTD with Mus musculus of 421 µmol/kg. The concentration in data set [20] peaked (Cmax) at 16.1 µM. Besides, the half-life in [21] turned out to be 12.5 min. Besides, the area under the curve (AUC) in data set [22] was 9.73 µM·h.
Consider `COc1ccc2c(c1)[n+]([O-])c(NCCN(C)C)n[n+]2[O-]`, for which the solubility in data set [1] stood at 46 mM. For the same compound, the values for the IC50 in the data set with HT-29 [2] and in the data set with SiHa [4] were 7.7 µM and 2.9 µM, respectively. Besides, the “Ratio IC50” value with HT-29 [3] is recorded as 89; with SiHa [5] it was 232. The D with HT-29 [19] worked out at 2.32e-07 cm²/s. The Activity in the data set with HT-29 [6] is 26.1 µM·h. Also, in the data set with Mus musculus, the MTD worked out at 1000 µmol/kg. This compound registered a Cmax in [10] of 157 µM. Moreover, the half-life in [11] came out at 51.5 min. The same compound showed an AUC in data set [12] of 240 µM·h. For the same compound, the LCK came out at 0.15 in the data set with HT-29 [13] and 1.84 in the data set on HT-29 [14].
Turning to `Cc1ccc2c(c1)[n+]([O-])c(N)n[n+]2[O-]`, in [1], the solubility stood at 3 mM. In the data set on HT-29 [2], this compound came in with an IC50 of 12.9 µM. In addition, the “Ratio IC50” value in the data set on HT-29 [3] amounted to 36. In addition, the D with HT-29 [19] stood at 5.43e-07 cm²/s. Besides, the Activity in the data set on HT-29 [6] amounted to 61.9 µM·h. In addition, in the data set with Mus musculus, the MTD was determined as 1000 µmol/kg. Also, the Cmax in data set [10] is 198 µM. Moreover, the half-life in data set [11] was 34.1 min. Besides, the LCK in the data set on HT-29 [13] is reported as 0.39; in the data set with HT-29 [14], 2.16.

The values are drawn from ChEMBL document CHEMBL1138329, “Pharmacokinetic/pharmacodynamic model-guided identification of hypoxia-selective 1,2,4-benzotriazine 1,4-dioxides with antitumor activity: the role of extravascular transport” (J Med Chem, 2007).
